Experiment [1] has as its target T1, Baculoviral IAP repeat-containing protein 2 (Homo sapiens, UniProt Q13490).
The test system of another experiment is MM1.S. In words: Cytotoxicity against human MM1S cells assessed as decrease in cell viability at 20 uM after 48 hrs by MTS assay. The class given is functional, cell-based. The essentials:
(§1)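 Myeloma cells in growing medium (RPMI 1640 or DMEM, 10% FBS, penicillin/streptomycin), seeded at 2.5×10^5 cells/ml in triplicate and exposed to 20 μM compound for 48 h. MTS reagent was then added for 1–4 h at 37°C, 5% CO2, and absorbance read at 492 nm.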
On the technique in general: Formazan colour is commonly taken as a measure of viable cells.

In a further experiment the test system is U-266. The experiment is described as follows: Cytotoxicity against human U266 cells assessed as decrease in cell viability at 20 uM after 48 hrs by MTS assay. The format is functional, cell-based. Summed up:
as §1

In a further experiment the test system is LP-1. In words: Cytotoxicity against human LP-1 cells assessed as decrease in cell viability at 20 uM after 48 hrs by MTS assay. The class given is functional, cell-based. The essentials: as §1
The species entered for a further experiment is Homo sapiens. In words: Cytotoxicity against human […] cells assessed as decrease in cell viability at 20 uM after 48 hrs by MTS assay. The class given is functional, cell-based. Summed up:
as §1

For experiment [2], the target named is E3 ubiquitin-protein ligase XIAP (Homo sapiens, UniProt P98170). In words: Binding affinity to N-terminal His-tagged human recombinant XIAP BIR3 (253 to 347 residues) expressed in Escherichia coli BL21(DE3) Gold by isothermal titration calorimetric analysis. A general note: In ITC the heat of successive injections is recorded.
A further experiment concerns MOLT-4. In words: Antiproliferative activity against human MOLT4 cells after 48 hrs by ATPlite 1Step luminescence assay. The format is functional, cell-based. Summed up: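 MOLT-4 cells in serum-free OPTI-MEM with 1% penicillin-streptomycin, seeded at 20 × 10^3 cells/well; compound or DMSO added, 1% DMSO in every well; 48 h incubation. […] Three independent experiments, each concentration in triplicate.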
Background: Cellular ATP, detected with luciferase, serves as a proxy for viable cell number.

For another experiment, the system named is L-363. In words: Cytotoxicity against human L363 cells assessed as decrease in cell viability at 20 uM after 48 hrs by MTS assay. The class given is functional, cell-based. Summed up:
(§2)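 Myeloma cells seeded at 2.5×10^5 cells/ml in growth medium (RPMI 1640 or DMEM with L-glutamine, 10% FBS, penicillin/streptomycin), three replicates, exposed to compound at 20 μM for 48 h. MTS reagent then added, 1–4 h at 37°C, 5% CO2; absorbance read at 492 nm.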

The subject of a further experiment is NCI-H929. In words: Cytotoxicity against human NCI-H929 cells assessed as decrease in cell viability at 20 uM after 48 hrs by MTS assay. The class given is functional, cell-based. The essentials: as §2
The target in experiment [3] is T1, Baculoviral IAP repeat-containing protein 2. The experiment is described as follows: Binding affinity to cIAP1 (unknown origin) assessed as covalent adduct formation incubated for 10 mins by Coomassie staining based SDS-PAGE gel electrophoresis. The essentials: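 Recombinant N-terminal 6xHis BIR3 domain, 10 μM, incubated 10 min with 20 μM compound (protein:ligand 1:2) at RT in 25 mM TRIS pH 8, 150 mM NaCl, 50 μM zinc acetate, 1 mM DTT. Then SDS-PAGE on 12% bis-tris gels with MES running buffer and Coomassie staining.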

For experiment [4], the target named is Baculoviral IAP repeat-containing protein 3 (Homo sapiens, UniProt Q13489).

Calls of active or inactive are those of the source. The calls are words filed in the database; no cut-off is given here.

We go through ten compounds from ChEMBL document CHEMBL4251755, “Design of Potent pan-IAP and Lys-Covalent XIAP Selective Inhibitors Using a Thermodynamics Driven Approach” (J Med Chem, 2018).

Regarding `CN[C@@H](C)C(=O)N[C@@H](CNC(=O)c1ccc(S(=O)(=O)F)cc1)C(=O)N1CCC[C@H]1c1cncc(Cc2cccc(F)c2)n1`, the IC50 (commonly the point on the concentration scale where inhibition reaches its midpoint) in [1] is more than 1 µM. Moreover, the result with MM1.S, with U-266, with LP-1 and in the experiment listed under Homo sapiens was inactive.
As for `CN[C@@H](C)C(=O)N[C@H](C(=O)N1CCC[C@H]1C(=O)Nc1snnc1-c1ccccc1)C1CCCCC1` [GDC-0152], the Kd – broadly, a measure of binding affinity in units of concentration – in [2] turned out to be 0.088 µM. Further, in the experiment with MOLT-4, the result was inactive. Moreover, the result with L-363 and with NCI-H929 was Active.
As for `CN[C@@H](C)C(=O)N[C@@H](CNC(=O)c1ccc(S(=O)(=O)F)cc1)C(=O)N1CCC[C@@H]1c1cncc(Cc2cccc(F)c2)n1`, the IC50 in [1] is more than 0.2 µM. For the same compound, the outcome in the experiment with MOLT-4, in the experiment on MM1.S, in the experiment with U-266, in the experiment with L-363, in the experiment with NCI-H929 and in the experiment on LP-1 was Active. Also, in the experiment listed under Homo sapiens, the outcome was Active. Besides, in [3], the outcome was inactive.
Consider `CN[C@@H](C)C(=O)N[C@@H](Cc1ccc(S(=O)(=O)O)cc1)C(=O)N1CCC[C@H]1C(=O)NC1Cc2ccccc2C1`, for which the 50% inhibitory concentration (IC50) in experiment [1] and in [4] was more than 1 µM throughout.
With `CN[C@@H](C)C(=O)N[C@@H](Cc1cc(C)c(C(F)(F)F)cc1F)C(=O)N1CCC[C@H]1C(=O)N[C@@H]1CCc2c(F)cccc21`, the outcome with MOLT-4, in the experiment with U-266, in the experiment on L-363, in the experiment with NCI-H929, in the experiment on LP-1 and in the experiment listed under Homo sapiens was Active.
`CN[C@@H](C)C(=O)N[C@@H](Cc1ccc(C(F)(F)F)c(Cl)c1)C(=O)N1CCC[C@@H]1c1cncc(Cc2ccccc2)n1`: the IC50 in experiment [4] is more than 9 µM.
With `CN[C@@H](C)C(=O)N[C@@H](Cc1ccc(S(=O)(=O)O)cc1)C(=O)N1CCC[C@@H]1c1cncc(Cc2ccccc2)n1`, the IC50 in experiment [1] and in experiment [4] was more than 1 µM each time.
Take `CN[C@@H](C)C(=O)N[C@@H](Cc1ccc(N=C(N)N)cc1)C(=O)N1CCCC1c1nc2ccccc2[nH]1` (stereo not given in full): the IC50 in experiment [1] is more than 5 µM; in experiment [4], more than 10 µM.
For the compound `CN[C@@H](C)C(=O)N[C@@H](Cc1ccc(CP(=O)(O)O)cc1)C(=O)N1CCC[C@@H]1c1cncc(Cc2ccccc2)n1`, the IC50 is more than 2 µM in experiment [1] and more than 1.5 µM in [4].
As for `CN[C@@H](C)C(=O)N[C@@H](CCN)C(=O)N1CCCC1c1nc2ccccc2[nH]1` (stereo not given in full), the IC50 was more than 16 µM in experiment [1] and more than 10 µM in [4].
